Calls of active or inactive are those of the source. The calls are words filed in the database; no cut-off is given here.
Assays:
Toll-like receptor 8 = target: T1, Toll-like receptor 8 (Homo sapiens, UniProt Q9NR97); experiment: Inhibition of human TLR8 expressed in HEK-Blue cells assessed as inhibition of R848-induced NF-kappaB activation measured after 24 hrs by quanti-blue based SEAP reporter gene assay; assay type: cell-based
T1 sequence (Q9NR97 whole entry): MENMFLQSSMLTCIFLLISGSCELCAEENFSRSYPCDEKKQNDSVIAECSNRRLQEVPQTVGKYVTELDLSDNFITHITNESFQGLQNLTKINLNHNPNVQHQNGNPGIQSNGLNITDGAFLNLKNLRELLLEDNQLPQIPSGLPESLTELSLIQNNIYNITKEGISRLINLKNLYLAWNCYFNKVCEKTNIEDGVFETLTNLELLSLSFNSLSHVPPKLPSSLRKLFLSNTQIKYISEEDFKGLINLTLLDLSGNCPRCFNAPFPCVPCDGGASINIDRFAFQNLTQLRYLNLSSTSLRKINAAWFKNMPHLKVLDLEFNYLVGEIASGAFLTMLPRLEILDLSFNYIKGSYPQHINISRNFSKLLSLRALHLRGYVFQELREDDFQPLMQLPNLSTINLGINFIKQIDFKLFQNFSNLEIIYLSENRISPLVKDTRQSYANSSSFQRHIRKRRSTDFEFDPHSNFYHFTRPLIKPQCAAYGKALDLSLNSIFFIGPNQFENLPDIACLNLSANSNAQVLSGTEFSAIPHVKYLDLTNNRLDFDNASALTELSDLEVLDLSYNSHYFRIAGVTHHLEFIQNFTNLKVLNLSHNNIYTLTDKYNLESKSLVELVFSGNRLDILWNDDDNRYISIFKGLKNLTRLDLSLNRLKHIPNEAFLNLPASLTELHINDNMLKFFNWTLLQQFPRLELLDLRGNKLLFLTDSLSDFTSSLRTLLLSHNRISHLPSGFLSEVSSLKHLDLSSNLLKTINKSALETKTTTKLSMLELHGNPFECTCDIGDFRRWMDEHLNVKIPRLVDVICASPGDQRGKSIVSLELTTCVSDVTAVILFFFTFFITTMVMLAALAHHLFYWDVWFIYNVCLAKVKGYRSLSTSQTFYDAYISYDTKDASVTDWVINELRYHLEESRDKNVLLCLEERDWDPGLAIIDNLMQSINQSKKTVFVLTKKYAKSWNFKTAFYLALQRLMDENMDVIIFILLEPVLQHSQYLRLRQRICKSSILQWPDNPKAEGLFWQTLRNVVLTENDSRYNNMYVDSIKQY

[1] = Cytotoxicity against HEK-Blue cells expressing human TLR8 assessed as reduction in cell viability measured after 24 hrs by CCK8 assay; assay type: cell-based
Method in brief: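 CCK-8 viability: compounds incubated 24 h at 37 °C with HEK-Blue TLR8 cells (4 × 10⁴ cells/well) or PBMCs (3 × 10⁶ cells/mL). CCK-8 was added at 1:10 for up to 2 h, then absorbance read at 450 nm. Values normalized to untreated cells as 100% survival.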

[2] = target: T2, Toll-like receptor 8 (Homo sapiens) (UniProt Q9NR97); experiment: Inhibition of human TLR8 expressed in HEK-Blue cells assessed as inhibition of R848-induced IL-8 mRNA level at 1 uM measured after 8 hrs by Trizol reagent based qRT-PCR analysis; assay type: cell-based
T2 sequence (whole entry): T1 sequence (Q9NR97 whole entry)
Method in brief: (§1)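 RT-qPCR: HEK-Blue TLR8 cells seeded at 1 × 10⁶/well and grown 24 h, then switched to serum-free medium. Treated with R848 4 µg/mL ± compound 1 µM for 8 h. Total RNA extracted with TRIzol, reverse transcribed, TNF-α and IL-8 mRNA quantified. Three independent biological replicates, mean ± s.d.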

[3] = target: T2, Toll-like receptor 8 (Homo sapiens); experiment: Inhibition of TLR8 in human PBMC assessed as reduction in R848-induced TNFalpha production measured after 24 hrs by ELISA
Method in brief: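 PBMCs from healthy donors isolated by density gradient centrifugation and cultured at once at 3 × 10⁶ cells/mL in RPMI 1640. Cells received R848 and varying compound concentrations for 24 h. Supernatants spun 10 min at 4 °C, frozen at −80 °C, and TNF-α measured by ELISA.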

[4] = target: T2, Toll-like receptor 8 (Homo sapiens); experiment: Inhibition of human TLR8 expressed in HEK-Blue cells assessed as inhibition of R848-induced TNFalpha mRNA level at 1 uM measured after 8 hrs by Trizol reagent based qRT-PCR analysis; assay type: cell-based; method in brief: as §1

IC50 (Toll-like receptor 8) [µM]	Compound	Activity [1]	further results
> 20	NC(=O)Sc1nnc(CCCO)n1-c1ccc(Cl)cc1Cl		
> 20	NC(=O)CSc1nnc(CCCO)n1-c1ccc(Cl)cc1Cl		
> 20	OCCCc1nnc(S)n1-c1ccc(Cl)cc1Cl		inhibition [2]: inactive; inhibition [3]: inactive; inhibition [4]: inactive
9	CSc1nnc(O)n1-c1ccc(Cl)cc1Cl		

Second part, the molecule before the results:

Compound	IC50 (Toll-like receptor 8) [µM]	Activity [1]	further results
CSc1nnc(CCCO)n1-c1cccnc1	> 20		
CSc1nnc(CCCO)n1C1CCCCC1	> 20		
CSc1nnc(CCCO)n1-c1ccc(Cl)cc1Cl		Non-Toxic	
Fc1cccc(-n2c(SCc3c(Cl)cccc3Cl)nnc2C2CC2)c1		Non-Toxic	
Cc1nc(-c2nnc(SCc3ccccc3)n2-c2cccc(F)c2)cs1		Non-Toxic	
